From publication PMC4183726 (Journal of biomolecular screening, 2014)
Structures can show the parent of a compound that is named as a salt. Where two headings read alike, the source gives them in different places.

What was measured:
[1] = target: T1, MBD2-MBD (Homo sapiens, UniProt Q9UBB5); test: TR-FRET dose-response; assay type: binding; conditions: for dose-response for inhibition of MBD2-MBD binding to methylated DNA (in words): TR-FRET, dose range tested up to 20 µM
[2] = target: SP-1 (Homo sapiens, UniProt P08047); test: TR-FRET counter screen with transcription factor SP-1 binding to DNA; conditions: for inhibition of SP-1 binding to DNA (in words): TR-FRET counter screen, dose response
Sequence of SP-1 (P08047 whole entry): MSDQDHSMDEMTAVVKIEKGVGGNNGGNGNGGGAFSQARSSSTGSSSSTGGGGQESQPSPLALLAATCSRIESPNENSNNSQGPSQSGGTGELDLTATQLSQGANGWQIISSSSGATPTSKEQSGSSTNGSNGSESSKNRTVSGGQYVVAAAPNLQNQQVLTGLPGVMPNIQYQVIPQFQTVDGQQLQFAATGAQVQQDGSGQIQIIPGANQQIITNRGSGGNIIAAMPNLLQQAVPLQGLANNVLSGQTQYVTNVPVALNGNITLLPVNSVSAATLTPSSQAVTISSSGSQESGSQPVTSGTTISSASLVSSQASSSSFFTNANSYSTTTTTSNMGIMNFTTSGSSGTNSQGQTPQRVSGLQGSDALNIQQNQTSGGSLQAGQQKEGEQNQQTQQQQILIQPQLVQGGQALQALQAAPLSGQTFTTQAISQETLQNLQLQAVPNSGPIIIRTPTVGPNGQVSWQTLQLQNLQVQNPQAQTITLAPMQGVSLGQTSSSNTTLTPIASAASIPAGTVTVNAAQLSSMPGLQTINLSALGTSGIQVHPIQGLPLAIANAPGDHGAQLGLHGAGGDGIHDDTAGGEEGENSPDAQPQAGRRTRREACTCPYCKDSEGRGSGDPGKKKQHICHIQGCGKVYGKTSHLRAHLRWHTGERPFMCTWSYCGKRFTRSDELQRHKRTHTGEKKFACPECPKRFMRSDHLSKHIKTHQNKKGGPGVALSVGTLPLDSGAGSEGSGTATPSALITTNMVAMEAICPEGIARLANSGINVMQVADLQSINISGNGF

[3] = target: T1, MBD2-MBD; test: TR-FRET binding curves of MBD2-MBD to methylated and unmethylated DNA; conditions: read-out: EC50 of MBD2-MBD binding to DNA; TR-FRET assay
Summary of the method: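 His-tagged MBD2-MBD (25nM; E. coli-expressed, Ni-NTA and gel-filtration purified) in the FP binding buffer. FAM-labelled methylated or unmethylated hairpin oligo added as a dilution series, with 5 nM Tb-anti-His antibody. 1 h at 4°C with shaking. Ex 332 nm; emission 485 and 515 nm read after a 50 µsec delay over 400 µsec. No-protein 515/485 ratio subtracted; plotted against total DNA concentration and curve-fitted.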

[4] = target: T1, MBD2-MBD; conditions: read-out: EC50 of MBD2-MBD binding to DNA; FP assay
Summary of the method: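 His-tagged MBD2-MBD expressed in E. coli BL21 DE3 and purified by Ni-NTA and gel filtration. Protein dilution series in 10 mM Tris-HCl pH 7.4, 125 mM NaCl, 4% glycerol, 1 mM MgCl2, 0.5 mM EDTA, 0.5 mM DTT, 0.2% Tween-20. Added 10nM FAM-labelled hairpin oligo (CpG-methylated or unmethylated; annealed at 95°C, then ice). 1 h at 4°C with shaking, quadruplicate. Ex 470/em 525 nm; anisotropy plotted against protein concentration and curve-fitted.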

[5] = target: MBD2-MBD (UniProt Q9UBB5 145-213); test: fluorescence polarization
Sequence of MBD2-MBD (UniProt Q9UBB5 145-213) (Q9UBB5 145-213): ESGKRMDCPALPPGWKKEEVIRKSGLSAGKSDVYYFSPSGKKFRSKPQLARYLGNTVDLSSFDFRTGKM

T1 sequence (Q9UBB5 145-213 limits assumed): as the sequence (Q9UBB5 145-213) above

Molecule | dose-response for inhibition of MBD2-MBD binding to methylated DNA (in words) [1] | IC50 [1] [nM] | inhibition of SP-1 binding to DNA (in words) [2] | other results
NC(Cc1cc(O)c(O)cc1O)C(=O)O (racemic) [6-Hydroxy-DL-DOPA] | failed to show appreciable inhibition | – | – | –
N[C@H](C(=O)O)[C@H]1C[C@@H]1C(=O)O [(2S,1S,2S)-2-(carboxycyclopropyl)glycine] | failed to show appreciable inhibition | – | – | –
O=C(O)C1=CC(=C(c2ccc(O)c(C(=O)O)c2)c2ccc(O)c(C(=O)O)c2)C=CC1=O [Aurintricarboxylic acid] | showed a sigmoidal dose-response | 2.7 | prevented binding of SP1 to DNA with similar potency | –
CCN(CC)CCOCCOC(=O)C1(c2ccccc2)CCCC1 [Carbetapentane citrate] | failed to show appreciable inhibition | – | – | –
CN(N=O)c1cc(O)ccc1O [Dephostatin] | failed to show appreciable inhibition | – | – | –
CC(=O)[C@]1(O)Cc2c(O)c3c(c(O)c2[C@@H](O[C@H]2C[C@H](N)[C@H](O)[C@H](C)O2)C1)C(=O)c1ccccc1C3=O [Idarubicin] | showed a sigmoidal dose-response | 196 | prevented binding of SP1 to DNA with similar potency | IC50 [2]: 580 nM
CN(N=O)c1ccc(O)c(O)c1 [Me-3,4-dephostatin] | failed to show appreciable inhibition | – | – | –
O=C1c2c(O)ccc(O)c2C(=O)c2c(NCCNCCO)ccc(NCCNCCO)c21 [Mitoxantrone] | showed a sigmoidal dose-response | 94 | prevented binding of SP1 to DNA with similar potency | IC50 [2]: 314 nM
unmethylated DNA: FAM-labeled hairpin oligonucleotide 5′-ATGCTCGTAGCACTTTTGTGCTACGAGCAT-3′ (unmethylated) (DNA, backbone not given here; FAM label, hairpin) | – | – | – | EC50 ([2]; read-out: EC50 of SP-1 binding to DNA, TR-FRET assay, binding curve): 22 nM; EC50 [3]: > 1000 nM; EC50 [4]: > 1000 nM
ATGCTCGTAGCACTTTTGTGCTACGAGCAT (structured_DNA, 5-methyl-C at C6 and C24 (printed Cme)) [methylated hairpin FAM] | – | – | – | apparent K (half saturation) [5]: 42.7 nM
